Data published in ChEMBL document CHEMBL3286331, “Design, synthesis and evaluation of novel quinazoline-2,4-dione derivatives as chitin synthase inhibitors and antifungal agents” (Bioorg Med Chem, 2014).
Values after ≈ are worked out from the molar mass of the structure shown.

Columns and labels:
Escherichia coli = assay: Antibacterial activity against Escherichia coli JM 109 after overnight incubation by disc diffusion method; assay type: functional
Outline: (§1)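 Agar disc diffusion on beef extract–peptone medium (1% peptone, 0.3% beef extract, 0.5% NaCl, […]), compounds dissolved in sterile water; streptomycin sulfate positive control; plates incubated overnight at 37 °C, then MIC recorded (mg/L).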

Staphylococcus aureus [1] = assay: Antibacterial activity against Staphylococcus aureus ATCC 25923 after overnight incubation by disc diffusion method; assay type: functional; outline: as §1
Bacillus = assay: Antibacterial activity against Bacillus proteus after overnight incubation by disc diffusion method; assay type: functional; outline: as §1
Bacillus spizizenii = assay: Antibacterial activity against Bacillus subtilis ATCC 6633 after overnight incubation by disc diffusion method; assay type: functional; outline: as §1
Staphylococcus aureus [2] = assay: Antibacterial activity against methicillin-resistant Staphylococcus aureus N315 after overnight incubation by disc diffusion method; assay type: functional
Outline: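 Disc diffusion on beef extract-peptone agar (1% peptone, 0.3% beef extract, 0.5% NaCl, […]); compounds dissolved in sterile water; streptomycin sulfate positive control; plates incubated overnight at 37 °C, then MIC (mg/L) recorded.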

Pseudomonas aeruginosa = assay: Antibacterial activity against Pseudomonas aeruginosa CR56 after overnight incubation by disc diffusion method; assay type: functional; outline: as §1
Candida albicans [3] = assay: Antifungal activity against Candida albicans ATCC 76615 after 48 hrs by disc diffusion method; assay type: functional; settings: ATCC 76615, 48 h
Outline: (§2)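 Disc diffusion on modified Sabouraud-chloramphenicol agar (1% peptone, 2% glucose, […]), compounds as sterile-water stocks; fluconazole and polyoxin B positive controls; MIC (mg/L) recorded after 48 h at 37 °C.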

[4] = Inhibition of Saccharomyces cerevisiae CGMCC 2.145 chitin synthase assessed as UDP-GlcNAc conversion to chitin after 45 mins by ELISA
Outline: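 Enzyme prepared from S. cerevisiae cells sonicated at 4 °C in 50 mM Tris–HCl pH 7.0 with protease inhibitors and PMSF; 55,000 g membrane pellet used. Wells hold UDP-GlcNAc plus 320 mM GlcNAc, compound in Tris buffer (final DMSO below 3%), 45 min at 37 °C. Chitin detected with HRP–wheat germ agglutinin, TMB read at 450 nm against a chitin standard curve; IC50 derived.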

Aspergillus flavus [5] = assay: Antifungal activity against Aspergillus flavus after 48 hrs by disc diffusion method; assay type: functional; outline: as §2
Cryptococcus neoformans = assay: Antifungal activity against Cryptococcus neoformans after 48 hrs by disc diffusion method; assay type: functional; outline: as §2
Candida albicans [6] = assay: Ratio of polyoxin B MIC to compound MIC for Candida albicans ATCC 76615; assay type: functional
Aspergillus flavus [7] = assay: Ratio of polyoxin B MIC to compound MIC for Aspergillus flavus; assay type: functional
Candida albicans [8] = assay: Ratio of fluconazole MIC to compound MIC for Candida albicans ATCC 76615; assay type: functional
Aspergillus flavus [9] = assay: Ratio of fluconazole MIC to compound MIC for Aspergillus flavus; assay type: functional

Row | Compound | MIC (Escherichia coli) [µg/mL] | MIC (Staphylococcus aureus [1]) [µg/mL] | MIC (Bacillus) [µg/mL] | MIC (Bacillus spizizenii) [µg/mL] | MIC (Staphylococcus aureus [2]) [µg/mL] | MIC (Pseudomonas aeruginosa) [µg/mL] | MIC (Candida albicans [3]) [µg/mL] | IC50 [4] [µM] | MIC (Aspergillus flavus [5]) [µg/mL] | MIC (Cryptococcus neoformans) [µg/mL] | Ratio (Candida albicans [6]) | Ratio (Aspergillus flavus [7]) | Ratio (Candida albicans [8]) | Ratio (Aspergillus flavus [9])
1 | CN[C@@H]1[C@H](O[C@H]2[C@H](O[C@H]3[C@H](O)[C@@H](O)[C@H](N=C(N)N)[C@@H](O)[C@@H]3N=C(N)N)O[C@@H](C)[C@]2(O)C=O)O[C@@H](CO)[C@H](O)[C@H]1O.CN[C@@H]1[C@H](O[C@H]2[C@H](O[C@H]3[C@H](O)[C@@H](O)[C@H](N=C(N)N)[C@@H](O)[C@@H]3N=C(N)N)O[C@@H](C)[C@]2(O)C=O)O[C@@H](CO)[C@H](O)[C@H]1O.O=S(=O)(O)O.O=S(=O)(O)O.O=S(=O)(O)O [STREPTOMYCIN SULFATE] | 64 | 64 | 64 | 64 | 64 | 64 |  |  |  |  |  |  |  | 
2 | NC(=O)OC[C@H](O)[C@@H](O)[C@H](N)C(=O)N[C@H](C(=O)O)[C@H]1O[C@@H](n2cc(CO)c(=O)[nH]c2=O)[C@H](O)[C@@H]1O [POLYOXIN B] |  |  |  |  |  |  | 16 (≈ 31.5 µM) | 180 | 32 (≈ 63.1 µM) | 4 (≈ 7.88 µM) |  |  |  | 
3 | CN(CC(=O)Nc1ccc(C(F)(F)F)cc1)CC(O)Cn1c(=O)c2ccccc2n(C)c1=O.Cl (stereo not given) | ≥ 512 | ≥ 512 | ≥ 512 | ≥ 512 | ≥ 512 | ≥ 512 | 32 | 110 | 8 | 32 |  |  |  | 
4 | CN(CC(=O)NCc1ccccc1)CC(O)Cn1c(=O)c2ccccc2n(C)c1=O.Cl (stereo not given) | ≥ 512 | ≥ 512 | ≥ 512 | ≥ 512 | ≥ 512 | ≥ 512 | 32 | 130 | 32 | 64 |  |  |  | 
5 | CN(CC(=O)NC(C)(C)C)CC(O)Cn1c(=O)c2ccccc2n(C)c1=O.Cl (stereo not given) | ≥ 512 | ≥ 512 | ≥ 512 | ≥ 512 | ≥ 512 | ≥ 512 | > 512 | 140 | 64 | 128 |  |  |  | 
6 | CN(CC(=O)N1CCCCC1)CC(O)Cn1c(=O)c2ccccc2n(C)c1=O.Cl (stereo not given) | ≥ 512 | ≥ 512 | ≥ 512 | ≥ 512 | ≥ 512 | ≥ 512 | 32 | > 750 |  | 512 |  |  |  | 
7 | CN(CC(=O)Nc1cccc([N+](=O)[O-])c1)CC(O)Cn1c(=O)c2ccccc2n(C)c1=O.Cl (stereo not given) | ≥ 512 | ≥ 512 | ≥ 512 | ≥ 512 | ≥ 512 | ≥ 512 | 4 | 240 | 4 | 8 | 4 | 8 | 8 | 16
8 | CCN(CC)C(=O)CN(C)CC(O)Cn1c(=O)c2ccccc2n(C)c1=O.Cl (stereo not given) | ≥ 512 | ≥ 512 | ≥ 512 | ≥ 512 | ≥ 512 | ≥ 512 | 64 | 340 | 8 | 16 |  |  |  | 
9 | CN(CC(=O)N(C)c1ccccc1)CC(O)Cn1c(=O)c2ccccc2n(C)c1=O.Cl (stereo not given) | ≥ 512 | ≥ 512 | ≥ 512 | ≥ 512 | ≥ 512 | ≥ 512 | 64 | 320 | 256 | 8 |  |  |  | 
10 | CN(CC(=O)Nc1ccc(Cl)cc1)CC(O)Cn1c(=O)c2ccccc2n(C)c1=O.Cl (stereo not given) | ≥ 512 | ≥ 512 | ≥ 512 | ≥ 512 | ≥ 512 | ≥ 512 | 16 | 160 | 128 | 2 |  |  |  | 
11 | COC(=O)c1ccccc1NC(=O)CN(C)CC(O)Cn1c(=O)c2ccccc2n(C)c1=O.Cl (stereo not given) | ≥ 512 | ≥ 512 | ≥ 512 | ≥ 512 | ≥ 512 | ≥ 512 | 32 | 170 | 4 | 2 |  | 8 |  | 16
